Results of several laboratories.

Compound	species	medium	route	dose	notes	endpoint	value
c1ccc(-c2nc(N3CCC(c4ccccn4)C3)c3ccccc3n2)nc1 (stereo not shown)	female BALB/c mouse	plasma	oral	50 mg/kg	–	MRT(0-inf)	5.7 h
COc1nc(-c2cc(C)c(N[C@@H](C)c3cc(F)cc(F)c3)nn2)ccc1-n1cnc(C)c1	male CD-1 mouse	plasma	oral	5 mg/kg	single dose	MRT(0-t)	5.4 h
COc1cc(C2Oc3cc([C@H]4Oc5cc(O)cc(O)c5C(=O)[C@@H]4O)ccc3OC2CO)ccc1O (stereo partly shown)	male CD-1 mouse	plasma	intravenous	2 mg/kg	–	MRT(0-inf)	0.103 h
COc1nc(-c2cc(C)c(N[C@@H](C)c3ccc(F)cc3)nn2)ccc1-n1cnc(C)c1	male CD-1 mouse	plasma	intravenous	1 mg/kg	single dose	MRT(0-t)	3.62 h
CCc1cc(OC)c2nccc(N3CCc4c(cc(Cn5ccnc5)cc4-c4cn(C)nc4C(F)(F)F)C3=O)c2c1	male CD-1 mouse	plasma	oral	50 mg/kg	–	MRT(0-inf)	2.5 h
CC(C)(Nc1nc(-c2ccccn2)nc2ccccc12)c1ccccn1	female BALB/c mouse	plasma	intravenous	1 mg/kg	–	MRT(0-t)	1.2 h
COc1ccc2nccc(N3CCc4c(cc(Cn5ccnc5)cc4-c4cn(C)nc4C(F)(F)F)C3=O)c2c1	male CD-1 mouse	plasma	oral	10 mg/kg	–	MRT(0-inf)	1.4 h
Cc1cc(NC(=O)c2cccc3cc(-c4cccc5[nH]nc(N)c45)ccc23)ccc1F	male CD-1 mouse	brain	oral	10 mg/kg	–	MRT(0-inf)	3.74 h
CCc1cc(C(=O)NC)c2nccc(N3CCc4c(cc(Cn5ccnc5)cc4-c4cn(C)nc4C(F)(F)F)C3=O)c2c1	male CD-1 mouse	plasma	oral	50 mg/kg	–	MRT(0-inf)	3.1 h
COc1nc(-c2cc(C)c(N[C@@H](C)c3c(F)cc(F)cc3F)nn2)ccc1-n1cnc(C)c1	male CD-1 mouse	plasma	oral	5 mg/kg	single dose	MRT(0-t)	5.24 h
